Measured values as given in paper PMC9616052 (Archiv der Pharmazie, 2022).
Read-outs that look alike come from different tables or passages of the source. Where a SMILES comes first, the peptide text is derived from it.

Key:
Format in all cases: biochemical
[1] = target: T1, circularly permutated caspase-2 (cpCasp2) (Homo sapiens, UniProt P42575); test: Fluorometric enzyme inhibition assay, cpCasp2
T1 sequence (P42575 1-452): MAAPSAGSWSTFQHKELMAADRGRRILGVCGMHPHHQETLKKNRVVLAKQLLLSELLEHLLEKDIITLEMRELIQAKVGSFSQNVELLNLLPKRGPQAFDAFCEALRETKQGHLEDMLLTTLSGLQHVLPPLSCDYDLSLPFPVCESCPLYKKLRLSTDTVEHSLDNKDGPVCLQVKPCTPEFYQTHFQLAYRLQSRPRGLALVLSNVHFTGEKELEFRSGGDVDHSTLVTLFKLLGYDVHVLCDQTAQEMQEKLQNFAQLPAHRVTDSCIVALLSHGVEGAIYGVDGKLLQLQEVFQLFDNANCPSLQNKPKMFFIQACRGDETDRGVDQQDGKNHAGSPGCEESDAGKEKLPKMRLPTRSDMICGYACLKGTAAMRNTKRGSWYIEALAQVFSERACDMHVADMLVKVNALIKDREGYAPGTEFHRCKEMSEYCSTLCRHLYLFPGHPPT

caspase-3 (Casp3) = target: T2, caspase-3 (Casp3) (Homo sapiens, UniProt P42574); test: Fluorometric enzyme inhibition assay, Casp3; conditions: SEM
T2 sequence (P42574 29-175 limits assumed): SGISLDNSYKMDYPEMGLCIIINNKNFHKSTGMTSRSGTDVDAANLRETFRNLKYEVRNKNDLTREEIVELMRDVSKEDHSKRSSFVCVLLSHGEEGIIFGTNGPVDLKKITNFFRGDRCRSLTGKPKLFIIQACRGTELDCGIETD
T2 sequence (P42574 176-277 limits assumed): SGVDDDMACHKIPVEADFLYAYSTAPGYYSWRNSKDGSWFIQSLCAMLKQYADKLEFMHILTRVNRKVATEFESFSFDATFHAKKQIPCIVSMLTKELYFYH
Summary of the method: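 Recombinant Casp3 produced in house, 2 nM/well, in 100 mM HEPES pH 7.0, 150 mM NaCl, 0.1% CHAPS, 1.5% sucrose, 10 mM DTT. Preincubated with DMSO-diluted test compound 5 min, 37 °C. AcDEVD-AFC (Km 7.6 μM) at 5 μM (384-well, duplicate) or 10 μM (96-well, triplicate). Fluorescence ex 400/em 505 nm at 37 °C, 40 min reading. Four-parameter IC50 converted to Ki via Cheng–Prusoff.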

caspase-2 (Casp2) = target: T3, caspase-2 (Casp2) (Homo sapiens, UniProt P42575); test: Fluorometric enzyme inhibition assay, Casp2
T3 sequence (P42575 170-333 limits assumed): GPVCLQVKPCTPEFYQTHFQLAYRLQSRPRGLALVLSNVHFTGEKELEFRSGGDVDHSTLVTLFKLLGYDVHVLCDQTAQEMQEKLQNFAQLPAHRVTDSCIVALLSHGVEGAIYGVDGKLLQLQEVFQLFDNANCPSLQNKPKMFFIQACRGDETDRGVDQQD
T3 sequence (P42575 348-452 limits assumed): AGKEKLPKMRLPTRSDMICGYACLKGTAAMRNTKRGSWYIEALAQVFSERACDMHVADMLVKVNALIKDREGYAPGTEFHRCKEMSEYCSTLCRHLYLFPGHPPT
Summary of the method: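 In-house recombinant Casp2 in 100 mM MES pH 6.5, 150 mM NaCl, 0.1% CHAPS, 1.5% sucrose, 10 mM DTT. […] 384-well: 20 nM enzyme, 10 μM substrate, duplicate. 96-well: 5 nM, 25 μM, triplicate. AFC fluorescence (ex 400/em 505 nm) at 37 °C, 40 min point. Four-parameter IC50 fit, converted by Cheng–Prusoff.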

Compound	Ki [1]	Ki (caspase-3 (Casp3))	Ki (caspase-2 (Casp2); SEM)	Ki ([1]; SEM)	Ki (caspase-2 (Casp2))
CC(=O)N[C@H](C(=O)N1CCC[C@H]1C(=O)N[C@H](C=O)CC(=O)O)C(C)C [compound 17, (S)-3-[(S)-1-(Acetyl-L-valyl)pyrrolidine-2-carboxamido]-4-oxobutanoic acid] (Ac-Val-Pro-Asp-aldehyde)	> 100 µM	5750 nM			
CC(=O)NCCCC[C@H](NC(=O)[C@@H](NC(=O)[C@@H](NC(C)=O)[C@@H](C)O)C(C)C)C(=O)N[C@H](C=O)CC(=O)O [compound 30, (4S,7S,10S,13S)-10-(4-Acetamidobutyl)-13-formyl-4-[(R)-1-hydroxyethyl]-7-isopropyl-2,5,8,11-tetraoxo-3,6,9,12-tetraazapentadecan-15-oic acid] (Ac-TVK(Ac)D-aldehyde)		224 nM	20 µM	20.9 µM	
CC(=O)NCCCC[C@H](NC(=O)[C@@H](NC(C)=O)C(C)C)C(=O)N[C@H](C=O)CC(=O)O [compound 31, (S)-3-{(S)-6-Acetamido-2-[(S)-2-acetamido-3-methylbutanamido]hexanamido}-4-oxobutanoic acid] (Ac-Val-Lys(Ac)-Asp-aldehyde)		9550 nM			> 100 µM
CC(=O)N[C@H](C(=O)N[C@@H](CC(=O)O)C(=O)N[C@H](C(=O)N[C@@H](C)C(=O)N[C@H](C=O)CC(=O)O)[C@@H](C)O)[C@@H](C)O [compound 55, (4S,7S,10S,13S,16S)-7-(Carboxymethyl)-16-formyl-4,10-bis[(R)-1-hydroxyethyl]-13-methyl-2,5,8,11,14-pentaoxo-3,6,9,12,15-pentaazaoctadecan-18-oic acid] (Ac-TDTAD-aldehyde)		60.3 nM	0.0331 µM	0.0646 µM	
